The results in this text go back to ChEMBL document CHEMBL3124759, “Synthesis, nicotinic acetylcholine receptor binding, and antinociceptive properties of 2'-fluoro-3'-(substituted pyridinyl)-7-deschloroepibatidine analogues” (J Med Chem, 2014).

Experiment [1] deals with Mus musculus. As to the kind of experiment: Inhibition of nicotine-induced antinociception in mouse at 100 ug/kg, sc after 5 mins by hot plate test relative to control. In kind it is functional.
Experiment [2] deals with Mus musculus. Put plainly: Antinociceptive activity in mouse at 10 mg/kg, sc after 5 mins by tail flick test relative to control. The experiment is classed as functional. The following applies: route subcutaneous. For orientation: In hot-plate and tail-flick tests a longer latency is read as antinociception.
Experiment [3] concerns Mus musculus. Put plainly: Effect on hypothermia in sc dosed mouse after 30 mins. The experiment is classed as functional. Conditions: 0.5 h.
Experiment [4] deals with Mus musculus. As to the kind of experiment: Effect on spontaneous activity in sc dosed mouse after 5 mins. In kind it is functional.
The species entered for the next experiment is Rattus norvegicus. Put plainly: Selectivity ratio of IC50 for rat alpha7 nAChR to IC50 for rat alpha4beta2 nAChR.
Experiment [5] has as its system Mus musculus. Put plainly: Antinociceptive activity in mouse at 10 mg/kg, sc by hot plate test relative to control. The experiment is classed as functional. The following applies: route subcutaneous.
The test system of experiment [6] is Mus musculus. Put plainly: Inhibition of nicotine-induced antinociception in mouse at 10000 ug/kg, sc after 5 mins by hot plate test relative to control. The experiment is classed as functional.
The target of experiment [7] is Neuronal acetylcholine receptor subunit alpha-7 (Rattus norvegicus) (UniProt Q05941). Put plainly: Agonist activity at rat alpha7 nAChR expressed in Xenopus laevis oocytes assessed as stimulation of acetylcholine-induced current at 100 uM by two-electrode voltage clamp electrophysiological analysis relative to acetylcholine. In kind it is cell-based. The method, boiled down:
(§1)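 Rat receptors expressed in Xenopus oocytes, two-electrode voltage clamp. Current evoked by 100 µM test compound was compared with the mean of three preceding ACh applications. The response was expressed as a percentage of the maximal ACh response.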
(In two-electrode clamp one electrode senses voltage and the other passes current.)

The test system of experiment [8] is Mus musculus. Put plainly: Inhibition of nicotine-induced antinociception in mouse at 1000 ug/kg, sc after 5 mins by hot plate test relative to control. The experiment is classed as functional.
In experiment [9] the test system is Mus musculus. Put plainly: Inhibition of nicotine-induced antinociception in mouse at 100 ug/kg, sc after 5 mins by tail flick test relative to control. In kind it is functional.
Experiment [10] addresses Neuronal acetylcholine receptor; alpha3/beta4 (Rattus norvegicus) (UniProt P04757+P12392). As to the kind of experiment: Agonist activity at rat alpha3beta4 nAChR expressed in Xenopus laevis oocytes assessed as stimulation of acetylcholine-induced current at 100 uM by two-electrode voltage clamp electrophysiological analysis relative to acetylcholine. In kind it is cell-based. The method, boiled down:
as §1

The target in experiment [11] is Neuronal acetylcholine receptor subunit alpha-7 (Rattus norvegicus) (UniProt Q05941). As to the kind of experiment: Antagonist activity at rat alpha7 nAChR expressed in Xenopus laevis oocytes assessed as inhibition of acetylcholine-induced current at 100 uM by two-electrode voltage clamp electrophysiological analysis relative to acetylcholine. In kind it is cell-based.
Chain of Neuronal acetylcholine receptor subunit alpha-7 (Rattus norvegicus) (Q05941 whole entry): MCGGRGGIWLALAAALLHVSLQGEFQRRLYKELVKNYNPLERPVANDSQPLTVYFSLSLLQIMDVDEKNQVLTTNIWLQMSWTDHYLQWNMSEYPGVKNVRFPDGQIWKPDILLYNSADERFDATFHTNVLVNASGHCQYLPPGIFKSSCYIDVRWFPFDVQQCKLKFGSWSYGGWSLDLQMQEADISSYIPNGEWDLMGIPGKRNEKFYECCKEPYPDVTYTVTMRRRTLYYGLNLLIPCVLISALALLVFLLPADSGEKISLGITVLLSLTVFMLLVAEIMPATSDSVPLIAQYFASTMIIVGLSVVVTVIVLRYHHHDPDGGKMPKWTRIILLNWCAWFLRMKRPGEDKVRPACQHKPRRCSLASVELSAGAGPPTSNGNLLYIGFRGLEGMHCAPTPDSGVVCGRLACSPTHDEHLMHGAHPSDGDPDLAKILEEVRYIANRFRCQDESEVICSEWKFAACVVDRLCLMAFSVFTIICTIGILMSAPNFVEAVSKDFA

In experiment [12] the test system is Mus musculus. As to the kind of experiment: Antinociceptive activity in sc dosed mouse after 5 mins by tail flick test. In kind it is functional.
Experiment [13] concerns Mus musculus. Put plainly: Antinociceptive activity in sc dosed mouse by hot plate test. In kind it is functional.
Experiment [14] addresses T1, Neuronal acetylcholine receptor; alpha4/beta2 (Rattus norvegicus) (UniProt P09483+P12390). As to the kind of experiment: Agonist activity at rat alpha4beta2 nAChR expressed in Xenopus laevis oocytes assessed as stimulation of acetylcholine-induced current at 100 uM by two-electrode voltage clamp electrophysiological analysis relative to acetylcholine. In kind it is cell-based. The essentials: as §1

Experiment [15] has as its target Neuronal acetylcholine receptor; alpha4/beta2 (Rattus norvegicus, UniProt P09483+P12390). As to the kind of experiment: Antagonist activity at rat alpha4beta2 nAChR expressed in Xenopus laevis oocytes assessed as inhibition of acetylcholine-induced current by two-electrode voltage clamp electrophysiological analysis. In kind it is cell-based. The essentials: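 Two-electrode voltage clamp on rat α4β2, α3β4 or α7 nAChRs expressed in Xenopus oocytes. Compounds were tested across a concentration range to build concentration-inhibition curves. Data were fitted to I = Imax/[1+(IC50/X)^n] to derive IC50 and Hill coefficient.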

Experiment [16] addresses T1, Neuronal acetylcholine receptor; alpha4/beta2 (Rattus norvegicus). Put plainly: Antagonist activity at rat alpha4beta2 nAChR expressed in Xenopus laevis oocytes assessed as inhibition of acetylcholine-induced current at 100 uM by two-electrode voltage clamp electrophysiological analysis relative to acetylcholine. In kind it is cell-based.
The subject of experiment [17] is Mus musculus. As to the kind of experiment: Inhibition of nicotine-induced antinociception in sc dosed mouse after 5 mins by hot plate test. The experiment is classed as functional.
The test system of experiment [18] is Mus musculus. Put plainly: Inhibition of nicotine-induced antinociception in sc dosed mouse after 5 mins by tail flick test. The experiment is classed as functional.
Experiment [19] has as its target Neuronal acetylcholine receptor; alpha3/beta4 (Rattus norvegicus, UniProt P04757+P12392). As to the kind of experiment: Agonist activity at rat alpha3beta4 nAChR expressed in Xenopus laevis oocytes assessed as stimulation of acetylcholine-induced current by two-electrode voltage clamp electrophysiological analysis. The experiment is classed as cell-based.

Chain of Neuronal acetylcholine receptor; alpha3/beta4 (P04757 whole entry): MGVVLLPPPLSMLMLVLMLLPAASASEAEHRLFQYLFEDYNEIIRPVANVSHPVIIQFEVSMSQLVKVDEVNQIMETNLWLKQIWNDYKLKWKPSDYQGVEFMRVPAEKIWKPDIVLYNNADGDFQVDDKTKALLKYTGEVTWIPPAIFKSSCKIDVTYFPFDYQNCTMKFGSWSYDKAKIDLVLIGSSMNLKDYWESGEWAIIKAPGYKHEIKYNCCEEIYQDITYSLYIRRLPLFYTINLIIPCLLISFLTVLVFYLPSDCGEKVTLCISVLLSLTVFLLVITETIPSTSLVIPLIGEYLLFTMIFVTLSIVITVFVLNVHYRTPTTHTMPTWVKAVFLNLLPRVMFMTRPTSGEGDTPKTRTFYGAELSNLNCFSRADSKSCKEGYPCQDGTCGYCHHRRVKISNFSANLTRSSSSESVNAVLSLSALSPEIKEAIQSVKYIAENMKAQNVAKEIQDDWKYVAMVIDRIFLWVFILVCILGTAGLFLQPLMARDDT
Chain of Neuronal acetylcholine receptor; alpha3/beta4 (P12392 whole entry): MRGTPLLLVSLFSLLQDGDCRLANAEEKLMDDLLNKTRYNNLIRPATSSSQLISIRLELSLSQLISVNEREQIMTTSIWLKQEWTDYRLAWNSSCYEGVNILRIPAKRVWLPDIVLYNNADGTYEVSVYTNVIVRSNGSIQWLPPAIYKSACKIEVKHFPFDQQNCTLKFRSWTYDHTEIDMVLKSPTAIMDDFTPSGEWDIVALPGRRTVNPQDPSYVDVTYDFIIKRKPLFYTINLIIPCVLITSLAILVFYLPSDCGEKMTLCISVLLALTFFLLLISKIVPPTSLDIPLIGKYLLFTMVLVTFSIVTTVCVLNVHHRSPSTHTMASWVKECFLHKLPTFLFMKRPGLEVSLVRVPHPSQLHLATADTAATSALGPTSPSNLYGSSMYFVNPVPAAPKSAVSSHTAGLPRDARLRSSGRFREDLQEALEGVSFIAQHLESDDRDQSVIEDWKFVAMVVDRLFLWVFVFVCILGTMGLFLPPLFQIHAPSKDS
Chain of Neuronal acetylcholine receptor; alpha4/beta2 (P09483 whole entry): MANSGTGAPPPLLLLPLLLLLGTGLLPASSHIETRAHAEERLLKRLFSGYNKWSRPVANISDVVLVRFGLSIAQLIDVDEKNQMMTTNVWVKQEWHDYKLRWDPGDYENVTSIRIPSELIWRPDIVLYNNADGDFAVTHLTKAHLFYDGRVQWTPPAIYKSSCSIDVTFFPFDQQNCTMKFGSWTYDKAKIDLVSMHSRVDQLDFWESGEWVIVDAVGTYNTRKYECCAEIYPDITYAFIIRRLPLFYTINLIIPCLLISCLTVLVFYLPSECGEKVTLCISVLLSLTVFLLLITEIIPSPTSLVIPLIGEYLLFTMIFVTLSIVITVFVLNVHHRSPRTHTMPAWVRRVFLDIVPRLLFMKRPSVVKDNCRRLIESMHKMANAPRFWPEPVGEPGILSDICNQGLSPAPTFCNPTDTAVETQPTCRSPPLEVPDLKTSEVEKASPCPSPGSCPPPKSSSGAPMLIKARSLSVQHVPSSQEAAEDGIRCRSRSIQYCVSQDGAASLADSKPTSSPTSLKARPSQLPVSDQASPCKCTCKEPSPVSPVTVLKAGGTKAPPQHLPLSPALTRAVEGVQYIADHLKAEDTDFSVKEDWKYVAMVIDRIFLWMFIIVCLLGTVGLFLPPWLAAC
Chain of Neuronal acetylcholine receptor; alpha4/beta2 (P12390 whole entry): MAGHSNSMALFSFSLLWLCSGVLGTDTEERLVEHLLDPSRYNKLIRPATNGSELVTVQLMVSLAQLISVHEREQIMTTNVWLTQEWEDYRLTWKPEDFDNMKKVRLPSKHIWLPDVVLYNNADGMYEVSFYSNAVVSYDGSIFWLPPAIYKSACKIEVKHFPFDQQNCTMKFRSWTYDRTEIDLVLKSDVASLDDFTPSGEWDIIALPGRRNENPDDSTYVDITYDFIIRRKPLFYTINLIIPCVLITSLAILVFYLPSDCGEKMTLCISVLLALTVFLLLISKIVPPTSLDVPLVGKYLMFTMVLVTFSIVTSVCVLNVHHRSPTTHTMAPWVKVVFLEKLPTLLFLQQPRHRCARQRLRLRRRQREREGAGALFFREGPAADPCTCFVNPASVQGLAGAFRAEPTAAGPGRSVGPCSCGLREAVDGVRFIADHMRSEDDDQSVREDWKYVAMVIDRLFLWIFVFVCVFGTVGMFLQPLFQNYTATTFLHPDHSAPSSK

In the experiment on Mus musculus [1], `COc1ccc(-c2cc([C@H]3C[C@H]4CC[C@H]3N4)cnc2F)cn1` (racemic) displayed an inhibition in vivo at 0.1 mg/kg of 0%.
`O=[N+]([O-])c1ccc(-c2cc([C@H]3C[C@H]4CC[C@H]3N4)cnc2F)cc1` (racemic): in the experiment with Mus musculus [2], the Activity was determined as 5%. The ED50 was determined as 0.21 mg/kg with Mus musculus [3] and 0.22 mg/kg with Mus musculus [4]. Besides, the Ratio IC50 in the experiment filed under Rattus norvegicus was determined as 10.
As to `O=[N+]([O-])c1cccc(-c2cc(C3CC4CCC3N4)cnc2F)c1` (racemic), the Activity in the experiment on Mus musculus [5] is listed as 20%; in the experiment with Mus musculus [2], 3%. This compound also yielded an ED50 with Mus musculus [4] of 6.5 mg/kg.
In turn, `COc1cc(-c2cc([C@H]3C[C@H]4CC[C@H]3N4)cnc2F)ccn1` (racemic) registered an inhibition in vivo at 10 mg/kg in the experiment with Mus musculus [6] of 40%.
As for `Fc1ncc(C2CC3CCC2N3)cc1-c1cccnc1` (racemic), the Emax in experiment [7] was determined as 7%. Further, the inhibition in vivo at 1 mg/kg in the experiment with Mus musculus [8] worked out at 10%.
On to `Fc1ccc(-c2cc([C@H]3C[C@H]4CC[C@H]3N4)cnc2F)cn1` (racemic), for which the inhibition in vivo at 0.1 mg/kg in the experiment with Mus musculus [1] and in the experiment on Mus musculus [9] was 1% in each case. Also, the Emax in experiment [10] turned out to be 9%.
With `Nc1cc(-c2cc([C@H]3C[C@H]4CC[C@H]3N4)cnc2F)ccn1` (racemic), in experiment [7], the maximum response (Emax) was found to be 10%.
For the compound `Nc1ccc(-c2cc([C@H]3C[C@H]4CC[C@H]3N4)cnc2F)cn1` (racemic), the Imax in experiment [11] amounted to 50%.
As to `Clc1ccc(C2CC3CCC2N3)cn1` (centres undefined) [EPIBATIDINE], the ED50 in the experiment on Mus musculus [12] came out at 0.006 mg/kg; in the experiment on Mus musculus [13], 0.004 mg/kg; in the experiment with Mus musculus [4], 0.001 mg/kg. The Emax in experiment [7] was 150%; in experiment [10] it was 97%; in experiment [14] it was 131%.
Turning to `CN1CCC[C@H]1c1cccnc1` [NICOTINE], the values for the Emax in experiment [7], in [10] and in experiment [14] were 43%, 37% and 40%, respectively. In addition, the ED50 with Mus musculus [3] turned out to be 1 mg/kg; in the experiment on Mus musculus [4], 0.5 mg/kg.
For `c1cnc2cc3c(cc2n1)[C@@H]1CNC[C@H]3C1` [VARENICLINE], the IC50 in experiment [15] worked out at 0.2 µM. The Activity in the experiment on Mus musculus [5] is 10%; in the experiment on Mus musculus [2] it was 11%. Besides, the Emax in experiment [7] was 74%; in experiment [10], 66%; in experiment [14], 13%. Moreover, in experiment [16], the Imax was determined as 38%. Further, the figures for the AD50 in the experiment on Mus musculus [17] and with Mus musculus [18] were 0.47 mg/kg and 0.0002 mg/kg, respectively. For the same compound, the ED50 in the experiment with Mus musculus [3] was determined as 2.8 mg/kg; in the experiment on Mus musculus [4], 2.1 mg/kg. Also, in experiment [19], the EC50 was found to be 55 µM.

For orientation: inhibition in vivo means the share of the control response that was lost under treatment. Usually ED50 stands for the dose that gives a 50% effect, or the effect in half of the subjects. As a reminder, the Emax is the maximal effect, on the per cent scale that the assay sets. As a reminder, the IC50 is the midpoint of a concentration-inhibition curve. Usually EC50 stands for the concentration at which the effect is half-maximal.
